# Measured values: ChEMBL document CHEMBL1148274, “Bile acid amides derived from chiral amino alcohols: novel antimicrobials and antifungals” (Bioorg Med Chem Lett, 2004)
# Key:
# Aspergillus niger = experiment: Antifungal activity against Aspergillus niger was determined by twofold Micro-broth dilution assay; format: functional, organism-based
# Method in brief: (§1)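 Fungal strains tested by two-fold serial broth microdilution in microtitre plates. Cells diluted in phosphate-buffered saline to 10^6 cfu/mL and inoculated at a final 10^3 cells per 150 µL medium. Medium/inoculum and solvent controls were included. Incubation at 28 °C, then OD read at 600 nm. IC50 is the concentration at which growth is 50% of the control inoculum.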
# Aspergillus flavus = experiment: Antifungal activity against Aspergillus flavus was determined by twofold Micro-broth dilution assay; format: functional, organism-based; method in brief: as §1
# Candida albicans = experiment: Antifungal activity against Candida albicans was determined by twofold Micro-broth dilution assay; format: functional, organism-based; method in brief: as §1
# Nannizzia gypsea [1] = experiment: Antifungal activity against Microsporum gypseum was determined by twofold Micro-broth dilution assay; format: functional, organism-based; method in brief: as §1
# Sporothrix schenckii [2] = experiment: Antifungal activity against Sporothrix schenck ii was determined by twofold Micro-broth dilution assay; format: functional, organism-based; method in brief: as §1
# Trichophyton rubrum = experiment: Antifungal activity against Trichophyton rubrum was determined by twofold Micro-broth dilution assay; format: functional, organism-based; method in brief: as §1
# Cryptococcus neoformans = experiment: Antifungal activity against Cryptococcus neoformans was determined by twofold Micro-broth dilution assay; format: functional, organism-based; method in brief: as §1
# Enterococcus faecalis = experiment: Antibacterial activity against gram positive bacteria Enterococcus faecalis was determined by twofold Micro-broth dilution assay; format: functional, organism-based
# Method in brief: (§2)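 Broth microdilution with two-fold serial dilutions of compound added to pre-inoculated microtitre plates. Inoculum diluted in phosphate-buffered saline to 10^6 cfu/mL, then plated at a final 10^3 cells per 150 µL medium. Controls were medium plus inoculum and a solvent control at the highest-concentration solvent level. Plates incubated at 37 °C and read by OD at 600 nm. IC50 is the concentration giving 50% of control-inoculum growth.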
# Escherichia coli = experiment: Antibacterial activity against gram negative bacteria Escherichia coli was determined by twofold Micro-broth dilution assay; format: functional, organism-based; method in brief: as §2
# Klebsiella aerogenes = experiment: Antibacterial activity against gram negative bacteria Enterobacter aerogens was determined by twofold Micro-broth dilution assay; format: functional, organism-based; method in brief: as §2
# Histoplasma capsulatum = experiment: Antifungal activity against Histoplasma capsulatum was determined by twofold Micro-broth dilution assay; format: functional, organism-based
# Method in brief: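 Fungal broth microdilution. Cells were diluted to 10^6 cfu/mL in phosphate-buffered saline and seeded at a final 10^3 cells per well. Two-fold serial compound dilutions were added. Plates carried inoculum-only and solvent controls, the solvent matched to the highest concentration. After incubation at 28 °C, OD was read at 600 nm. IC50 is the concentration where growth is 50% of control.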
# Salmonella typhimurium = experiment: Antibacterial activity against gram negative bacteria Salmonella Typhimurium was determined by twofold Micro-broth dilution assay; format: functional, organism-based, Salmonella enterica subsp. enterica serovar Typhimurium; details: Salmonella enterica; method in brief: as §2
# Salmonella typhi = experiment: Antibacterial activity against gram negative bacteria Salmonella typhi was determined by twofold Micro-broth dilution assay; format: functional, organism-based, Salmonella enterica subsp. enterica serovar Typhi; details: Salmonella enterica
# Staphylococcus aureus = experiment: Antibacterial activity against gram positive bacteria Staphylococcus aureus was determined by twofold Micro-broth dilution assay; format: functional, organism-based; method in brief: as §2
# Shigella flexneri = experiment: Antibacterial activity against gram negative bacteria Shigella flexenerii was determined by twofold Micro-broth dilution assay; format: functional, organism-based; method in brief: as §2
# Streptococcus mutans = experiment: Antibacterial activity against gram positive bacteria Streptococcus mutans was determined by twofold Micro-broth dilution assay; format: functional, organism-based; method in brief: as §2
# [3] = system: Staphylococcus epidermidis; experiment: Antibacterial activity against gram positive bacteria Staphylococcus epidermidis was determined by twofold Micro-broth dilution assay; format: functional, organism-based; method in brief: as §2
# Nannizzia gypsea [4] = experiment: Antifungal activity against Microsporum gypseum was determined by twofold Micro-broth dilution assay; No data; format: functional, organism-based; method in brief: as §1
# Sporothrix schenckii [5] = experiment: Antifungal activity against Sporothrix schenck ii was determined by twofold Micro-broth dilution assay; No data; format: functional, organism-based; method in brief: as §1
# [6] = Aspergillus niger, read-out: IC50
# [7] = Aspergillus flavus, read-out: IC50
# [8] = Candida albicans, read-out: IC50
# [9] = Nannizzia gypsea, read-out: IC50
# [10] = Sporothrix schenckii, read-out: IC50
# [11] = Trichophyton rubrum, read-out: IC50
Compound,IC50 (Aspergillus niger; [6]) [µg/mL],IC50 (Aspergillus flavus; [7]) [µg/mL],IC50 (Candida albicans; [8]) [µg/mL],IC50 (Nannizzia gypsea [1]; [9]) [µg/mL],IC50 (Sporothrix schenckii [2]; [10]) [µg/mL],IC50 (Trichophyton rubrum; [11]) [µg/mL],IC50 (Cryptococcus neoformans) [µg/mL],IC50 (Enterococcus faecalis) [µg/mL],IC50 (Escherichia coli) [µg/mL],IC50 (Klebsiella aerogenes) [µg/mL],IC50 (Histoplasma capsulatum) [µg/mL],IC50 (Salmonella typhimurium) [µg/mL],IC50 (Salmonella typhi) [µg/mL],IC50 (Staphylococcus aureus) [µg/mL],IC50 (Shigella flexneri) [µg/mL],IC50 (Streptococcus mutans) [µg/mL],IC50 [3] [µg/mL],further results
Clc1ccccc1C(c1ccccc1)(c1ccccc1)n1ccnc1 [CLOTRIMAZOLE],5,0.5,0.0312,0.625,0.0312,0.625,–,–,–,–,–,–,–,–,–,–,–,–
C[C@H](CCC(=O)N[C@H](CO)[C@H](O)c1ccccc1)[C@H]1CC[C@H]2[C@@H]3C(O)C[C@@H]4C[C@H](O)CC[C@]4(C)[C@H]3C[C@H](O)[C@]12C (stereo partly specified),> 250,> 250,> 250,> 250,> 250,> 250,> 250,60,> 250,> 250,> 250,> 250,> 250,> 250,> 250,40,40,–
CN[C@@H]1[C@H](O[C@H]2[C@H](O[C@H]3[C@H](O)[C@@H](O)[C@H](N=C(N)N)[C@@H](O)[C@@H]3N=C(N)N)O[C@@H](C)[C@]2(O)C=O)O[C@@H](CO)[C@H](O)[C@H]1O [STREPTOMYCIN],–,–,–,–,–,–,–,1.25,1.25,1.25,–,1.25,–,0.3,1.25,0.12,0.12,–
C[C@@H]1[C@H](O)[C@@H](C)/C=C/C=C/C=C/C=C/C=C/C=C/C=C/[C@H](O[C@@H]2O[C@H](C)[C@@H](O)[C@H](N)[C@@H]2O)C[C@@H]2O[C@](O)(C[C@@H](O)C[C@@H](O)[C@H](O)CC[C@@H](O)C[C@@H](O)CC(=O)O[C@H]1C)C[C@H](O)[C@H]2C(=O)O [AMPHOTERICIN B],2.5,5,0.0625,–,–,2.5,–,–,–,–,–,–,–,–,–,–,–,IC50 (Nannizzia gypsea [4]): 2.5 µg/mL; IC50 (Sporothrix schenckii [5]): 5 µg/mL
C[C@H](CCC(=O)N[C@H](CO)[C@H](O)c1ccccc1)[C@H]1CC[C@H]2[C@@H]3CC[C@@H]4C[C@H](O)CC[C@]4(C)[C@H]3C[C@H](O)[C@]12C,> 250,> 250,> 250,> 250,> 250,> 250,> 250,60,> 250,> 250,> 250,> 250,> 250,40,> 250,25,40,–
C[C@H](CCC(=O)N[C@@H](CO)[C@@H](O)c1ccccc1)[C@H]1CC[C@H]2[C@@H]3C(O)C[C@@H]4C[C@H](O)CC[C@]4(C)[C@H]3C[C@H](O)[C@]12C (stereo partly specified),> 250,> 250,> 250,> 250,> 250,> 250,> 250,40,> 250,> 250,> 250,> 250,> 250,> 250,> 250,60,20,–
C[C@H](CCC(=O)N[C@@H](CO)[C@@H](O)c1ccccc1)[C@H]1CC[C@H]2[C@@H]3CC[C@@H]4C[C@H](O)CC[C@]4(C)[C@H]3C[C@H](O)[C@]12C,> 250,> 250,> 250,> 250,> 250,> 250,62.5,> 250,> 250,> 250,> 250,> 250,> 250,> 250,> 250,60,220,–
CN[C@H](CC(C)C)C(=O)N[C@H]1C(=O)N[C@@H](CC(N)=O)C(=O)N[C@H]2C(=O)N[C@H]3C(=O)N[C@H](C(=O)N[C@H](C(=O)O)c4cc(O)cc(O)c4-c4cc3ccc4O)[C@H](O)c3ccc(c(Cl)c3)Oc3cc2cc(c3O[C@@H]2O[C@H](CO)[C@@H](O)[C@H](O)[C@H]2O[C@H]2C[C@](C)(N)[C@H](O)[C@H](C)O2)Oc2ccc(cc2Cl)[C@H]1O [VANCOMYCIN],–,–,–,–,–,–,–,0.06,> 250,> 250,–,> 250,> 250,0.12,> 250,0.12,0.3,–
C[C@H](CCC(=O)N[C@@H](CO)[C@@H](O)c1ccc([N+](=O)[O-])cc1)[C@H]1CC[C@H]2[C@@H]3C(O)C[C@@H]4C[C@H](O)CC[C@]4(C)[C@H]3C[C@H](O)[C@]12C (stereo partly specified),> 250,> 250,> 250,> 250,> 250,> 250,> 250,> 250,> 250,> 250,> 250,> 250,> 250,75,> 250,40,> 250,–
C[C@H](CCC(=O)N[C@H](CO)[C@H](O)c1ccc([N+](=O)[O-])cc1)[C@H]1CC[C@H]2[C@@H]3CC[C@@H]4C[C@H](O)CC[C@]4(C)[C@H]3C[C@H](O)[C@]12C,> 250,> 250,> 250,> 250,> 250,> 250,> 250,15,> 250,> 250,> 250,> 250,> 250,7.5,> 250,4,7.5,–
C[C@H](CCC(=O)N[C@@H](CO)[C@@H](O)c1ccc([N+](=O)[O-])cc1)[C@H]1CC[C@H]2[C@@H]3CC[C@@H]4C[C@H](O)CC[C@]4(C)[C@H]3C[C@H](O)[C@]12C,> 250,> 250,> 250,> 250,> 250,> 250,> 250,10,> 250,> 250,> 250,> 250,> 250,> 250,> 250,30,> 250,–
NYSTATIN,–,–,–,–,–,–,–,–,–,–,–,–,–,–,–,–,–,IC50 (Aspergillus niger): 2.5 µg/mL; IC50 (Aspergillus flavus): 2.5 µg/mL; IC50 (Candida albicans): 0.25 µg/mL; IC50 (Nannizzia gypsea [1]): 3.125 µg/mL; IC50 (Sporothrix schenckii [2]): 3.125 µg/mL; IC50 (Trichophyton rubrum): 2.5 µg/mL
C[C@H](CCC(=O)N[C@H](CO)[C@H](O)c1ccc([N+](=O)[O-])cc1)[C@H]1CC[C@H]2[C@@H]3C(O)C[C@@H]4C[C@H](O)CC[C@]4(C)[C@H]3C[C@H](O)[C@]12C (stereo partly specified),> 250,> 250,> 250,> 250,> 250,> 250,> 250,60,> 250,> 250,> 250,> 250,> 250,75,> 250,6,100,–
